# From ChEMBL document CHEMBL1134288, “Design and optimization of 20-O-linked camptothecin glycoconjugates as anticancer agents” (J Med Chem, 2001)
# Assays:
# [1] = tested on: B16-F10; assay: In vitro cytotoxic activity against murine melanoma cell line B16F10 using MTT growth inhibition assay; assay type: functional, cell-based; conditions: Mus musculus
# Outline: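 This murine melanoma line was grown in RPMI 1640 with 10% FCS, trypsinized at confluence and seeded at 20,000 cells/mL, then left 1 day. Compounds in DMSO or water were added. After 6 days, MTT (5 mg/mL stock) was added for 5 h at 37 °C, formazan was dissolved in 2-propanol/water, and absorbance was read at 595 nm to give IC50.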
# [2] = species on record: Canis familiaris; assay: In vitro No effect conc (NOEC) with respect to elevated levels of Lactate dehydrogenase (LDH) using primary hepatocytes of dog; assay type: functional, Canis lupus familiaris, Hepatocyte
# Outline: (§1)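 Primary hepatocytes were isolated by two-step liver perfusion: first an EGTA (0.5 mM)/HEPES buffer, then a HEPES (pH 7.4) buffer with CaCl2 and collagenase type IV. Cells were cultured in collagen sandwich gels in supplemented medium with 10% FCS, then given 48 h adaptation. DMSO stocks (3 mM) were diluted in medium. Treatment ran 1-7 days with daily medium change, and ALT, AST and LDH were read in the supernatant.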
# [3] = species on record: Canis familiaris; assay: In vitro No effect conc (NOEC) with respect to elevated levels of alanine aminotransferase (ALT) using primary hepatocytes of dog; assay type: functional, Canis lupus familiaris, Hepatocyte; outline: as §1
# [4] = species on record: Canis familiaris; assay: In vitro No effect conc (NOEC) with respect to elevated levels of aspartate aminotransferase (AST) using primary hepatocytes of dog; assay type: functional, Canis lupus familiaris, Hepatocyte; outline: as §1
# [5] = tested on: HT-29; assay: In vitro cytotoxic activity against human colon cancer cell line HT-29 using MTT growth inhibition assay; assay type: functional, cell-based
# Outline: (§2)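 Cells were grown in RPMI 1640 with 10% FCS, trypsinized at confluence and plated at 50,000 cells/mL, then left 1 day. Compounds in DMSO or water were added, and growth was read 6 days later by MTT (5 mg/mL stock, 5 h at 37 °C). Formazan was dissolved in 2-propanol/water and absorbance read at 595 nm; IC50 was derived from this read-out.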
# [6] = species on record: Homo sapiens; assay: In vitro No effect conc (NOEC) with respect to elevated levels of Lactate dehydrogenase (LDH) using primary hepatocytes of human; assay type: functional, Hepatocyte; outline: as §1
# [7] = species on record: Homo sapiens; assay: In vitro No effect conc (NOEC) with respect to elevated levels of alanine aminotransferase (ALT) using primary hepatocytes of human; assay type: functional, Hepatocyte; outline: as §1
# [8] = species on record: Homo sapiens; assay: In vitro No effect conc (NOEC) with respect to elevated levels of aspartate aminotransferase (AST) using primary hepatocytes of human; assay type: functional, Hepatocyte; outline: as §1
# [9] = species on record: Rattus norvegicus; assay: In vitro No effect conc (NOEC) with respect to elevated levels of Lactate dehydrogenase (LDH) using primary hepatocytes of rat; assay type: functional, Hepatocyte; outline: as §1
# [10] = species on record: Rattus norvegicus; assay: In vitro No effect conc (NOEC) with respect to elevated levels of alanine aminotransferase (ALT) using primary hepatocytes of rat; assay type: functional, Hepatocyte; outline: as §1
# [11] = species on record: Rattus norvegicus; assay: In vitro No effect conc (NOEC) with respect to elevated levels of aspartate aminotransferase (AST) using primary hepatocytes of rat; assay type: functional, Hepatocyte; outline: as §1
# [12] = tested on: SW480; assay: In vitro cytotoxic activity against human colon cancer cell line SW480 using MTT growth inhibition assay; assay type: functional, cell-based; outline: as §2
Compound,IC50 [1] [nM],NOEC [2] [µM],NOEC [3] [µM],NOEC [4] [µM],IC50 [5] [nM],NOEC [6] [µM],NOEC [7] [µM],NOEC [8] [µM],NOEC [9] [µM],NOEC [10] [µM],NOEC [11] [µM],IC50 [12] [nM]
CC[C@@]1(OC(=O)C(NC(=O)[C@H](Cc2c[nH]cn2)/N=C(\S)Nc2ccc(O[C@H]3O[C@@H](C)[C@@H](O)[C@@H](OC)[C@@H]3O)cc2)C(C)C)C(=O)OCc2c1cc1n(c2=O)Cc2cc3ccccc3nc2-1 (stereo partly specified),250,10,10,10,60,30,30,30,10,10,10,170
CC[C@@]1(OC(=O)[C@H](NC(=O)[C@H](CCCCN)/N=C(\S)Nc2ccc(O[C@H]3O[C@@H](C)[C@@H](O)[C@@H](OC)[C@@H]3O)cc2)C(C)C)C(=O)OCc2c1cc1n(c2=O)Cc2cc3ccccc3nc2-1,600,–,–,–,120,–,–,–,–,–,–,150
CC[C@@]1(OC(=O)[C@H](NC(=O)[C@H](CCCN=C(N)N)/N=C(\S)Nc2ccc(O[C@H]3O[C@@H](C)[C@@H](O)[C@@H](OC)[C@@H]3O)cc2)C(C)C)C(=O)OCc2c1cc1n(c2=O)Cc2cc3ccccc3nc2-1,400,–,–,–,100,–,–,–,–,–,–,110
CC[C@@]1(OC(=O)CNC(=O)[C@H](Cc2c[nH]cn2)/N=C(\S)Nc2ccc(O[C@H]3O[C@@H](C)[C@@H](O)[C@@H](OC)[C@@H]3O)cc2)C(=O)OCc2c1cc1n(c2=O)Cc2cc3ccccc3nc2-1,30,–,–,–,10,–,–,–,–,–,–,15
CC[C@@]1(O)C(=O)OCc2c1cc1n(c2=O)Cc2cc3c(CN(C)C)c(O)ccc3nc2-1.Cl [TOPOTECAN HYDROCHLORIDE],–,1,1,0.1,–,10,0.1,1,1,0.1,0.1,–
CC[C@@]1(OC(=O)C(NC(=O)[C@H](CCCN=C(N)N)/N=C(\S)Nc2ccc(O[C@H]3O[C@@H](C)[C@@H](O)[C@@H](OC)[C@@H]3O)cc2)C(C)C)C(=O)OCc2c1cc1n(c2=O)Cc2cc3ccccc3nc2-1 (stereo partly specified),400,–,–,–,100,–,–,–,–,–,–,170
CC[C@@]1(OC(=O)CNC(=O)[C@H](CCCCN)/N=C(\S)Nc2ccc(O[C@H]3O[C@@H](C)[C@@H](O)[C@@H](OC)[C@@H]3O)cc2)C(=O)OCc2c1cc1n(c2=O)Cc2cc3ccccc3nc2-1,50,–,–,–,10,–,–,–,–,–,–,30
CC[C@@]1(OC(=O)[C@H](NC(=O)[C@H](Cc2c[nH]cn2)/N=C(\S)Nc2ccc(O[C@H]3O[C@@H](C)[C@@H](O)[C@@H](OC)[C@@H]3O)cc2)C(C)C)C(=O)OCc2c1cc1n(c2=O)Cc2cc3ccccc3nc2-1,600,–,–,–,160,–,–,–,–,–,–,230
CC[C@@]1(OC(=O)C(NC(=O)[C@H](CCCCN)/N=C(\S)Nc2ccc(O[C@H]3O[C@@H](C)[C@@H](O)[C@@H](OC)[C@@H]3O)cc2)C(C)C)C(=O)OCc2c1cc1n(c2=O)Cc2cc3ccccc3nc2-1 (stereo partly specified),700,30,10,30,150,30,30,30,30,30,30,170
